# Compounds with a hit are over-represented: about 4% of the library has one in this group of screens.
# TAAR1 antagonist = human TAAR1 antagonists, primary screen, Fluo-8 calcium fluorescence, CHO RD-HGA16 cells | antagonist | inhibition, % at 3 µM | hit rate 1.5% among 360,000;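 active means inhibition above a per-plate cutoff, the mean inhibition of test compounds on that plate plus 3 SD, cut at about 49% in these data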;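 further: 0% = DMSO plus EC80 beta-PEA response and 100% = DMSO alone without agonist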
# Target sequence (Q96RJ0 whole entry, looked up): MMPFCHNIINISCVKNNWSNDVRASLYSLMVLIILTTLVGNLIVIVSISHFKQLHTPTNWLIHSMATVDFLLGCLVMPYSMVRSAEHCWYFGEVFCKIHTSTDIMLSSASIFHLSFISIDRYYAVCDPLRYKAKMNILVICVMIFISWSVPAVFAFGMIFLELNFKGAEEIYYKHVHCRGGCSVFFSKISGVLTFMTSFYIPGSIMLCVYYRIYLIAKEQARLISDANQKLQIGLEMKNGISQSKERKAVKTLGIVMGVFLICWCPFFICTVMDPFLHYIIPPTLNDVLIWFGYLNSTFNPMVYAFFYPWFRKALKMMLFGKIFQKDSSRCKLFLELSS
#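 test system = CHO RD-HGA16 cells bearing hTAAR1 | replication = singlicate | controls = DMSO-only wells and EC80 β-PEA-stimulated wells | reagent = EC80 β-phenethylamine stimulus | read-out basis = percent inhibition of PEA-evoked calcium signal, max/basal emission ratio | schedule = seeding 17-24 h prior, 75-min 37 °C, 30-min RT dye loading | signal = kinetic Fluo-8 calcium fluorescence measurement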
# DAGLB inhibitor = DAGLB lipase inhibitors, primary screen, biochemical, fluorescence, HTS. inhibition, % at 5.17 µM. HEK293T DAGLB membrane lysate, EnzChek fluorogenic substrate. hit rate 0.059% among 340,000. AID 504411, 2011; in the data active means inhibition above about 34%;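 further: 0% = enzyme with vehicle and 100% = wells lacking enzyme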
# TAAR1 ag = human TAAR1 agonists, primary screen, Fluo-8 calcium fluorescence, CHO RD-HGA16 cells | vehicle wells 0%, saturating PEA agonist 100% | activation, % at 3 µM | Trace amine-associated receptor 1 (Homo sapiens), Q96RJ0 | AID 624467, 2012 | hit rate 0.99% among 360,000;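 active means activation above the mean activation of all test compounds in the run plus 3 SD, cut at about 38% in these data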
#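 Signal – calcium-sensitive Fluo-8 signal, excitation 470-495, emission 515-575 nm · System – RD-HGA16 (CHO) cells co-expressing Gα16 and hTAAR1 · Incubation – 17-24 h seeding, 75 min 37 °C dye, 30 min RT · Compound dosing – 3 µM single concentration · Repeats – no replicates (n 1)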
# MPTP block = mitochondrial permeability transition pore inhibitors, primary screen, biochemical, isolated mouse mitochondria, absorbance; hit rate 1.4% among 360,000; inhibition, % at 10 µM; Ca2+ swelling absorbance, 30 min; AID 602449, 2012;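 active means inhibition of 50% or more, scaled per plate between neutral and stimulator controls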;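 further: 0% = DMSO wells given calcium and 100% = 1 mM EGTA wells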
# GPR7 antag = GPR7 receptor antagonists, primary screen, cell-based, fluorescence, single concentration; GPR7-expressing cells, fluorescence antagonist assay; hit rate 1.1% among 290,000; inhibition, % at 4.4 µM; AID 1861, 2009; in the data active means inhibition above about 16%, passing the limit was not always enough;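 further: cells stimulated with the agonist NPW; 0% = agonist with vehicle and 100% = vehicle without agonist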
# Target sequence (P48145 whole entry, looked up): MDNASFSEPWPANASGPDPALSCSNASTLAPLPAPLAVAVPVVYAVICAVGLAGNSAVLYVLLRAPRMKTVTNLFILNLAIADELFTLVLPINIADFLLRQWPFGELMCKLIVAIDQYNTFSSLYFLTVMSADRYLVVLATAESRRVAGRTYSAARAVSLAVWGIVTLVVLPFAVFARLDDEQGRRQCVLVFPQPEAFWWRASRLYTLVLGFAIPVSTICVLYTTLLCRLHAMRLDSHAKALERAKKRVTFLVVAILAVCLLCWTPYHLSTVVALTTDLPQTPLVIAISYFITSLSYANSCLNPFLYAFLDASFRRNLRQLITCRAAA
# GPR7 antag cf = GPR7 receptor antagonists, confirmation, cell-based, fluorescence, single concentration | inhibition, % at 4.4 µM | hit rate 52% among 2,400 | GPR7-expressing cells, calcium fluorescence antagonist mode | shares compounds with GPR7 antag; in the data active means inhibition above about 24%;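 further: stimulated with the GPR7 agonist NPW; 0% = agonist plus vehicle and 100% = vehicle alone without agonist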
# MCHR1 antag = MCHR1 antagonists in cells, counter-screen for GPR7 antagonist project, cell-based, fluorescence, human; shares compounds with GPR7 antag; MCHR1-expressing cells, fluorescence antagonist assay; inhibition, % at 4.4 µM; hit rate 62% among 2,400; AID 2148, 2009; in the data active means inhibition above about 22%;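 further: 0% = vehicle with agonist and 100% = vehicle without agonist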
# Starred values were filed as active, the others as inactive; nt = not tested or not shown.
SMILES,TAAR1 antagonist,DAGLB inhibitor,TAAR1 ag,MPTP block,GPR7 antag,GPR7 antag cf,MCHR1 antag
COc1ccc(N=C2SCC(c3ccc([N+](=O)[O-])cc3)=NN2CCO)cc1,4.4,5.1,20.5,8.1,31.8*,28.1*,40.1*
CCC(=O)N(c1nnc(SCC(=O)Nc2sccc2C(N)=O)s1)C1CC1,9.6,0.5,-0.1,0.1,nt,nt,nt
COCCNC(=O)C1(C)CCCN(C(=O)c2ccc(N(C)C)cc2)C1 (centres undefined),-23.9,nt,2.4,-1.6,nt,nt,nt
CN1CCC(Oc2ccccc2Sc2ccc(C(F)(F)F)cc2)CC1,2.2,-0.9,2.3,16.7,27.0*,30.4*,64.3*
O=C(NC1CCCCC1)C(c1cccs1)N(Cc1cccs1)C(=O)c1cccs1 (centres undefined),44.4,-4.6,6.5,6.6,32.2*,30.9*,42.1*
CSc1nc2ccccc2n1CC(=O)Nc1cc(C(F)(F)F)ccc1N1CCOCC1,-0.3,1.0,7.5,-1.9,36.5*,38.3*,25.8*
CSc1ccc(Oc2cccc3c2S(=O)(=O)N(C2CC2)C[C@@H](COCc2ccccc2)O3)cc1C,-9.1,nt,2.8,nt,nt,nt,nt
O=C1NC(=S)S/C1=C/c1ccc(OC(=O)c2ccco2)cc1,23.7,15.6,-1.0,1.0,27.9*,16.5,22.7*
COC(=O)[C@]12C[C@H](CC(=O)NCCC(C)C)C(=O)N(Cc3ccccc3)C1=C[C@H](C1CCCC1)O[C@@H]2C,-33.5,nt,-1.1,nt,nt,nt,nt
CC1CN(CC(O)COC(c2ccc(Cl)cc2)c2ccc(Cl)cc2)CC(C)O1 (centres undefined),-18.8,-3.5,0.6,1.0,21.0*,8.9,40.2*
OC(c1ccc(F)c(F)c1)c1ncc(-c2cccc(C(F)(F)F)c2)[nH]1 (centres undefined),6.1,nt,7.6,8.8,nt,nt,nt
COc1ccc(S(=O)(=O)NC(=O)C2(C)CCN2C(=O)c2c(C)noc2C)cc1 (centres undefined),8.6,nt,-0.4,-0.3,nt,nt,nt
COCCNC(=O)c1ccc(CSc2nc3ccccc3s2)cc1,-2.8,-1.9,1.3,0.0,31.1*,-8.2,28.4*
COc1cc(NC(=O)c2cnc(N)s2)cc(C(=O)Nc2cccc(C(F)(F)F)c2)c1,30.3,1.1,1.4,0.5,nt,nt,nt
COc1ccc(NS(=O)(=O)c2cccc(N/C(=N\S(=O)(=O)c3ccccc3)c3ccc(F)cc3)c2)cc1,11.9,-2.9,7.8,4.0,20.6*,nt,nt
CC1CC1c1ccc(/C=C(\C#N)C(=O)Nc2ccccc2Cl)o1 (centres undefined),1.7,-18.5,1.6,2.3,-14.1,nt,nt
CCOc1ccc(C(=O)Nc2cccc3ncccc23)cc1Br,-5.3,0.2,10.4,-0.4,25.6*,2.9,9.2
O=C(Nc1ccc2c(c1)OCO2)N1CCOCC1,-0.5,-1.6,6.2,1.0,-14.8,nt,nt
CCN1CCN(c2c(Cl)cccc2NC(=O)c2ccc([N+](=O)[O-])o2)CC1,-20.1,-0.1,0.5,-1.8,27.8*,33.9*,33.6*
O=C(c1ccc2c(c1)OCO2)N(Cc1cccs1)C1(C(=O)NC2CCCCC2)CCCCC1,27.1,-6.8,4.0,6.5,31.1*,40.3*,58.7*
Cc1ccc(C(=O)OCC(=O)N2CCCC2)cc1,-17.5,0.1,-0.7,-0.4,-1.8,nt,nt
Cc1ccccc1-n1ccnc1SCC(=O)NCC1CCCO1 (centres undefined),-15.2,-1.3,0.3,-2.1,26.4*,-8.5,3.4
O=c1[nH]c2ccc(NC(=S)Nc3ccccc3)cc2[nH]1,-8.1,0.4,6.9,-1.3,-11.2,nt,nt
CCNC(=O)c1c(NC(=O)c2cc(-c3cc(C)cc(C)c3O)n[nH]2)sc2c1CCCC2,-17.6,0.6,-1.2,3.4,nt,nt,nt
Cc1cc(Cl)ccc1OCC(=O)N1CCCN(C(=O)COc2ccc(Cl)cc2C)CC1,-6.2,1.9,5.7,-13.4,26.9*,12.5,20.0
SMILES,TAAR1 antagonist,DAGLB inhibitor,TAAR1 ag,MPTP block,GPR7 antag,GPR7 antag cf,MCHR1 antag
Cc1ccc(NC(=O)COC(=O)c2ccco2)cc1S(=O)(=O)N1CCCCC1,-4.6,0.8,1.1,0.0,nt,nt,nt
Nc1ccc2c(c1)[nH]c(=O)c1cc(N)ccc12,1.5,0.3,-0.1,0.2,nt,nt,nt
CSc1cccc(NC(=O)CN(C2CCCCC2)S(C)(=O)=O)c1,9.9,-3.6,5.4,0.2,28.2*,8.9,15.0
O=C(Nc1c(F)c(F)c(F)c(F)c1F)OC[C@@H]1CSCCS(=O)(=O)N1,-3.8,nt,3.3,nt,nt,nt,nt
Cc1cc(N2CCN(C(=O)OC(C)(C)C)C[C@H]2C)ccc1N1C[C@@H](C)O[C@@H](C)C1,-9.2,nt,2.8,nt,nt,nt,nt
O=Cc1ccccc1Oc1ccccc1,-14.2,-3.5,0.6,-2.4,-15.2,nt,nt
CC(NC(=S)Nc1ccc(F)cc1)C(c1cccs1)N1CCOCC1 (centres undefined),-7.7,-0.2,0.3,0.1,22.9*,20.6,-7.1
O=S(=O)(Nc1ccc(Br)cc1)c1cccc(NS(=O)(=O)c2cccs2)c1,21.6,3.5,13.9,3.1,nt,nt,nt
CCCSc1nnc(CSc2nc3ccccc3s2)n1-c1ccccc1,27.3,-3.9,13.4,35.0,31.8*,9.9,49.9*
C[C@@H]1CN([C@@H](C)CO)C(=O)CCCn2cc(nn2)CO[C@H]1CN(C)C(=O)c1ccc2ccn(C)c2c1,-8.3,1.0,0.2,0.4,nt,nt,nt
CNC[C@H](Cc1ccccc1)NC[C@@H](Cc1cccc2ccccc12)NCCc1ccc(C)cc1,50.3*,-13.1,43.2*,9.9,43.4*,67.3*,75.8*
Brc1c(CSc2nnc(-c3ccco3)o2)nc2ccccn12,7.2,-1.7,8.6,-0.6,23.9*,10.0,-4.1
COc1ccc(/C=C/c2ccc3cccc(O)c3n2)c(OC)c1OC,35.0,-3.2,-1.1,0.6,32.5*,20.3,62.0*
COc1ccc2c3c(cccc13)C(=O)CC2,3.3,-147.0,29.4,4.1,34.3*,-23.4,32.5*

# Screening data deposited in PubChem by several laboratories.
